Source: ChEMBL document CHEMBL4368914, “Tricyclic Indazoles-A Novel Class of Selective Estrogen Receptor Degrader Antagonists” (J Med Chem, 2019)

What was measured:
Estrogen receptor [1] = target: T1, Estrogen receptor (Homo sapiens, UniProt P03372); assay: Binding affinity to recombinant human GST-tagged ERalpha LBD expressed in baculovirus-infected insect cells by lantha screen assay
T1 sequence (P03372 whole entry): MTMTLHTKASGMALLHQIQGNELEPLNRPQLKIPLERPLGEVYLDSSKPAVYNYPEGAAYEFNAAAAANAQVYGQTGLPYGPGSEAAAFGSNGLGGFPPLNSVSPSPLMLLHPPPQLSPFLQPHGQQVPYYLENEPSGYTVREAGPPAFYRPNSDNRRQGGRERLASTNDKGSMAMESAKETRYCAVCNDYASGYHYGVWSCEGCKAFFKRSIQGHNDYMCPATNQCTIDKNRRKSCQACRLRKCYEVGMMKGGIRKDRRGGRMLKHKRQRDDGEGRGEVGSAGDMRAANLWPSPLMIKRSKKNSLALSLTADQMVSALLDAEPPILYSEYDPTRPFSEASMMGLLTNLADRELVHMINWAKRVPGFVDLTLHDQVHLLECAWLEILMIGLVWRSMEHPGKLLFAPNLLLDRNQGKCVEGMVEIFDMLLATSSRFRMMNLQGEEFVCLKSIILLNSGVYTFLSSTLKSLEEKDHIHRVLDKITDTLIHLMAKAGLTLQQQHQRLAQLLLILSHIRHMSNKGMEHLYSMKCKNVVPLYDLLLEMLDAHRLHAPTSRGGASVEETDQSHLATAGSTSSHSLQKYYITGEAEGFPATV

Estrogen receptor [2] = target: T1, Estrogen receptor; assay: Induction of ERalpha degradation in human MCF7 cells after 18 to 24 hrs by in multiplexed cell assay; type: cell-based
Outline: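 MCF-7 cells were kept at 37 °C, 5% CO₂ in phenol red-free RPMI1640 with 5% charcoal-stripped FCS and 2 mmol/L glutamine. Compounds came from 10 mmol/L DMSO stocks.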

[3] = Lipophilicity, log D of the compound at pH 7.4 by shake flask method; type: physicochemical; details: buffer
Outline: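 Shake-flask measurement of logD at pH 7.4.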

[4] = Fraction unbound in Alderley Park Han Wistar rat plasma by equilibrium dialysis; type: ADME, cell-free
Outline: (§1)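 Equilibrium dialysis from DMSO stock in 10% plasma, either Alderley Park Han Wistar rat plasma or human plasma.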

[5] = Fraction unbound in 10% human plasma by equilibrium dialysis; type: ADME, cell-free; details: 10% plasma; outline: as §1
[6] = Intrinsic clearance in rat hepatocytes assessed per million cells; type: ADME, cell-based, Hepatocyte; details: read-out: CLH
Outline: (§2)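 Rate of metabolism (µl/min/10⁶ cells) measured from DMSO stock in isolated hepatocytes diluted to 1x10⁶ cells/mL.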

[7] = Intrinsic clearance in human hepatocytes assessed per million cells; type: ADME, cell-based, Hepatocyte; details: read-out: CLH; outline: as §2
[8] = Glutathione reactivity in human liver microsomes assessed as GSH trapping ratio of compound to clozapine; type: ADME, Microsome
Outline: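 Glutathione trapping in human liver microsomes, expressed as a ratio to clozapine.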

Row | SMILES | IC50 (Estrogen receptor [1]) | IC50 (Estrogen receptor [2]) | logD [3] | fraction unbound [4] | fraction unbound [5] | hepatocyte CLint [6] | hepatocyte CLint [7] | Ratio [8]
1 | C[C@@H]1Cc2c(ccc3[nH]ncc23)[C@@](C)(c2c(F)cc(/C=C/C(=O)O)cc2F)N1CC(C)(C)F | 0.398 nM | 0.631 nM | 2.9 | 0.0023 | 0.0033 | 12 µL/min/1e6 cells | 10 µL/min/1e6 cells | < 0.04
2 | COc1cc(/C=C/C(=O)O)cc(F)c1[C@@H]1c2ccc3[nH]ncc3c2C[C@@H](C)N1CC(C)(F)F | 0.316 nM | 0.2 nM | 2.8 |  | 0.007 | 32 µL/min/1e6 cells | 6 µL/min/1e6 cells | 
3 | COc1cc(/C=C/C(=O)O)ccc1[C@]1(C)c2ccc3[nH]ncc3c2C[C@@H](C)N1CC(C)(C)F | 3.98 nM | 2.51 nM | 1.9 |  | 0.077 | 10 µL/min/1e6 cells | 4 µL/min/1e6 cells | 
4 | COc1cc(/C=C/C(=O)O)ccc1[C@@H]1c2ccc3[nH]ncc3c2C[C@@H](C)N1CC(C)(C)F | 1.58 nM | 0.631 nM | 2.2 | 0.046 | 0.0098 | 17 µL/min/1e6 cells | 6 µL/min/1e6 cells | < 0.04

Second part, the compound after the results:

Row | IC50 (Estrogen receptor [1]) | IC50 (Estrogen receptor [2]) | logD [3] | fraction unbound [4] | fraction unbound [5] | hepatocyte CLint [6] | hepatocyte CLint [7] | Ratio [8] | SMILES
5 | 1.58 nM | 0.316 nM | 2.9 | 0.015 | 0.0087 | 8 µL/min/1e6 cells | 78 µL/min/1e6 cells |  | C[C@@H]1Cc2c(ccc3[nH]ncc23)[C@@H](c2ccc(/C=C/C(=O)O)cc2)N1CC(C)(C)F
6 | 20 nM | 1.58 nM | 2 | 0.066 | 0.036 | 6 µL/min/1e6 cells | 93 µL/min/1e6 cells | < 0.04 | CC(C)CN1[C@H](c2ccc(/C=C/C(=O)O)cc2)c2ccc3[nH]ncc3c2CC1(C)C
7 | 316 nM | 63.1 nM | 1.7 | 0.068 | 0.033 | 20 µL/min/1e6 cells | 8 µL/min/1e6 cells |  | CC(C)CN1CCc2c(ccc3[nH]ccc23)C1c1ccc(/C=C/C(=O)O)cc1 (stereo not drawn)
8 | 25.1 nM | 6.31 nM | 1.9 | 0.036 | 0.07 | 10 µL/min/1e6 cells | 51 µL/min/1e6 cells | < 0.04 | CC(C)CN1CCc2c(ccc3[nH]ncc23)[C@H]1c1ccc(/C=C/C(=O)O)cc1
